In one experiment the test system is ATP synthase. As to conditions: cited from earlier work.
Experiment [1] deals with βD380R/βD386R. Nature of the experiment: Growth yield in limiting glucose. The experiment is classed as cell-based, E. coli. As to conditions: 3–5 mM glucose, wild type in absence of peptides = 100%, means of four to six experiments. In short, it runs like this:
(§1)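 Measures oxidative plus substrate-level phosphorylation as growth on limiting glucose (3–5 mM). The host is E. coli DK8 carrying plasmid pBWU13.4, which encodes all ATP synthase genes, or site-directed βD380/βD386 mutants built on a βY331W background; mutations were confirmed by sequencing. Cultures were grown with or without each of two C-amidated test peptides (>95% HPLC purity, dissolved in deionized water). pUC118/DK8 served as the null strain.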

The subject of experiment [2] is βD380Q. Nature of the experiment: Growth yield in limiting glucose. Format: cell-based, E. coli. As to conditions: 3–5 mM glucose, wild type in absence of peptides = 100%, means of four to six experiments. An outline of the steps:
as §1

The test system of experiment [3] is membrane bound F1Fo ATP synthase mutant βD380R. Nature of the experiment: Inhibition of ATPase activity, βD380R. Format: biochemical, Escherichia coli. Particulars: at maximal inhibition, preincubated 60 min at room temperature, pH 8.0. An outline of the steps: (§2)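 Wild-type or mutant membrane-bound F1Fo was prepared by French press, washed, and taken up in 50 mM TrisSO4 pH 8.0, 2.5 mM MgSO4. It was preincubated with a range of test peptide concentrations for 60 min at room temperature, then assayed with 10 mM NaATP, 4 mM MgCl2, 50 mM TrisSO4 pH 8.5 for 5–10 min using 20–30 µg protein. Reactions were stopped with SDS (3.3% final) and Pi read at OD700 (Taussky–Shorr). Activity is relative to wild type without peptide, from duplicate tubes and two or more membrane preparations.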

In a further experiment the test system is mutant E. coli cells. Put plainly: Growth in presence of peptides, mutants. Format: cell-based. As to conditions: succinate plates and limiting glucose.
For experiment [4], the system named is βD380R. Nature of the experiment: Growth on succinate plates. Format: cell-based, E. coli. Particulars: 3 days, estimated by eye, means of four to six experiments. An outline of the steps:
(§3)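 E. coli DK8 carrying plasmid-borne ATP synthase genes (wild-type pBWU13.4; mutants made by site-directed mutagenesis and sequence-verified) were grown on plates with succinate as the non-fermentable carbon source, with or without test peptide. Growth was scored by eye after 3 days on a scale from ++++ (normal/heavy) to − (none). Values are means of four to six experiments.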

In experiment [5] the test system is membrane bound F1Fo ATP synthase mutants βD380A/Q/R or βD386A/Q/R. Nature of the experiment: Inhibition of ATPase activity, single mutants as a group. Format: biochemical, Escherichia coli. As to conditions: for inhibition of ATPase, single mutants (in words): single mutations with replacement of Asp to Ala, Gln, or Arg. In short, it runs like this:
as §2

Experiment [6] concerns βD380Q/βD386Q. Put plainly: Growth yield in limiting glucose. The experiment is classed as cell-based, E. coli. As to conditions: 3–5 mM glucose, wild type in absence of peptides = 100%, means of four to six experiments. In short, it runs like this: as §1
The subject of experiment [7] is βD380A/βD386A. Put plainly: Growth yield in limiting glucose. Format: cell-based, E. coli. Particulars: 3–5 mM glucose, wild type in absence of peptides = 100%, means of four to six experiments. An outline of the steps: as §1
Experiment [8] has as its system membrane bound F1Fo ATP synthase double mutants βD380A/βD386A, βD380Q/βD386Q, or βD380R/βD386R. Nature of the experiment: Inhibition of ATPase activity, double mutants as a group. Format: biochemical, Escherichia coli. In short, it runs like this: as §2
Experiment [9] has as its system βD386Q. Nature of the experiment: Growth on succinate plates. The experiment is classed as cell-based, E. coli. As to conditions: 3 days, estimated by eye, means of four to six experiments. In short, it runs like this: as §3
For experiment [10], the system named is βY331W. Put plainly: Growth yield in limiting glucose. The experiment is classed as cell-based, E. coli. Particulars: 3–5 mM glucose, wild type in absence of peptides = 100%, means of four to six experiments. An outline of the steps:
as §1

The test system of experiment [11] is βD386R. Nature of the experiment: Growth yield in limiting glucose. Format: cell-based, E. coli. Particulars: 3–5 mM glucose, wild type in absence of peptides = 100%, means of four to six experiments. An outline of the steps:
as §1

In experiment [12] the test system is βD380A. Nature of the experiment: Growth yield in limiting glucose. Format: cell-based, E. coli. Particulars: 3–5 mM glucose, wild type in absence of peptides = 100%, means of four to six experiments. In short, it runs like this: as §1
Experiment [13] relates to βD380A. Put plainly: Growth on succinate plates. Format: cell-based, E. coli. As to conditions: 3 days, estimated by eye, means of four to six experiments. In short, it runs like this: as §3
For experiment [14], the system named is βD380R/βD386R. Put plainly: Growth on succinate plates. The experiment is classed as cell-based, E. coli. As to conditions: 3 days, estimated by eye, means of four to six experiments. An outline of the steps:
as §3

Experiment [15] has as its system membrane bound F1Fo ATP synthase mutant βD386R. Nature of the experiment: Inhibition of ATPase activity, βD386R. Format: biochemical, Escherichia coli. As to conditions: at maximal inhibition, preincubated 60 min at room temperature, pH 8.0. An outline of the steps:
as §2

In a further experiment the test system is wild type E. coli cells. Nature of the experiment: Growth in presence of peptides, wild-type. The experiment is classed as cell-based. As to conditions: succinate plates and limiting glucose. An outline of the steps: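 Wild-type DK8/pBWU13.4 was grown with test peptide on succinate plates, scored by eye after 3 days, and in limiting glucose (3–5 mM). Glucose growth yield is expressed relative to wild type without peptide, set as 100%. Values are means of four to six experiments.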

Experiment [16] deals with βD386A. Nature of the experiment: Growth yield in limiting glucose. The experiment is classed as cell-based, E. coli. As to conditions: 3–5 mM glucose, wild type in absence of peptides = 100%, means of four to six experiments. An outline of the steps:
as §1

The test system of experiment [17] is βD380Q/βD386Q. Put plainly: Growth on succinate plates. Format: cell-based, E. coli. As to conditions: 3 days, estimated by eye, means of four to six experiments. An outline of the steps: as §3
The subject of experiment [18] is Wild-type (pBWU13.4/DK8). Nature of the experiment: Growth on succinate plates. Format: cell-based, E. coli. As to conditions: 3 days, estimated by eye, means of four to six experiments. An outline of the steps:
as §3

Experiment [19] concerns βY331W. Put plainly: Growth on succinate plates. The experiment is classed as cell-based, E. coli. Particulars: 3 days, estimated by eye, means of four to six experiments. In short, it runs like this:
as §3

The test system of experiment [20] is βD386Q. Nature of the experiment: Growth yield in limiting glucose. Format: cell-based, E. coli. Particulars: 3–5 mM glucose, wild type in absence of peptides = 100%, means of four to six experiments. In short, it runs like this:
as §1

Experiment [21] concerns βD380Q. Nature of the experiment: Growth on succinate plates. Format: cell-based, E. coli. As to conditions: 3 days, estimated by eye, means of four to six experiments. An outline of the steps:
as §3

The test system of experiment [22] is βD386A. Put plainly: Growth on succinate plates. As to conditions: 3 days, estimated by eye, means of four to six experiments. Format: cell-based, E. coli. In short, it runs like this: as §3
Experiment [23] relates to βD380R. Nature of the experiment: Growth yield in limiting glucose. The experiment is classed as cell-based, E. coli. As to conditions: 3–5 mM glucose, wild type in absence of peptides = 100%, means of four to six experiments. In short, it runs like this: as §1
The subject of experiment [24] is βD386R. Put plainly: Growth on succinate plates. The experiment is classed as cell-based, E. coli. Particulars: 3 days, estimated by eye, means of four to six experiments. In short, it runs like this:
as §3

In experiment [25] the test system is Wild-type (pBWU13.4/DK8). Nature of the experiment: Growth yield in limiting glucose. Particulars: 3–5 mM glucose, wild type in absence of peptides = 100%, means of four to six experiments. Format: cell-based, E. coli. An outline of the steps: as §1
The subject of experiment [26] is βD380A/βD386A. Put plainly: Growth on succinate plates. The experiment is classed as cell-based, E. coli. Particulars: 3 days, estimated by eye, means of four to six experiments. In short, it runs like this: as §3
Another experiment has as its system Null (pUC118/DK8). Put plainly: Growth yield in limiting glucose. As to conditions: 3–5 mM glucose, wild type in absence of peptides = 100%, means of four to six experiments. The experiment is classed as cell-based, E. coli.

For `[Cl][Al]([Cl])[Cl]` [AlCl3], the “maximal inhibition of mutant or wild-type ATP synthase (in words)” value (from here on “maximal inhibition”) in the experiment with ATP synthase is “partially or incompletely inhibited”.
As to `O=[N+]([O-])c1ccc(Cl)c2nonc12` [NBD-Cl], the “maximal inhibition” value in the experiment with ATP synthase is listed as “partially or incompletely inhibited”.
In the case of `[N-]=[N+]=[N-].[Na+]` [NaN3], the “maximal inhibition” value with ATP synthase was “partially or incompletely inhibited”.
For `[Cl][Sc]([Cl])[Cl]` [ScCl3], in the experiment on ATP synthase, the “maximal inhibition” value is given as “partially or incompletely inhibited”.
melittin: the “ATPase inhibitory activity (in words)” value in the experiment on ATP synthase is “strongly inhibited”.
With melittin-amide, the “Growth yield in limiting glucose” value came to 66% with βD380R/βD386R [1]; 90% with βD380Q [2]; 72% with βD380Q/βD386Q [6]; 75% in the experiment on βD380A/βD386A [7]; 22% with βY331W [10]; 70% in the experiment on βD386R [11]. The “Growth yield in limiting glucose” value amounted to 89% in the experiment with βD380A [12]; 79% in the experiment on βD386A [16]; 74% in the experiment with βD386Q [20]; 82% with βD380R [23]; 20% with Wild-type (pBWU13.4/DK8) [25]; 43% with Null (pUC118/DK8). Also, the “residual ATPase activity” value in experiment [3] is reported as 80%. In the experiment on mutant E. coli cells, the “growth of mutant cells in presence of peptide (in words)” value is given as “not much affected”. Besides, the “Growth on succinate plates” value in the experiment on βD380R [4] is on record as “+++/+++”; in the experiment with βD386Q [9], “+++/+++”; in the experiment on βD380A [13], “+++/+++”; in the experiment with βD380R/βD386R [14], “++/++”; in the experiment on βD380Q/βD386Q [17] it was “+++/+++”; in the experiment on Wild-type (pBWU13.4/DK8) [18], “±/±”. Besides, the “Growth on succinate plates” value with βY331W [19] was “±/±”; in the experiment on βD380Q [21], “+++/+++”; in the experiment with βD386A [22], “+++/+++”; in the experiment with βD386R [24] it was “+++/+++”; in the experiment with βD380A/βD386A [26] it was “+++/+++”. Moreover, the “refractoriness of mutants to peptide induced inhibition (in words)” value in [5] (all of the mutations used in this study (single and double)) was “refractory”. Besides, the “inhibition of ATPase, single mutants (in words)” value in experiment [5] is given as “decreased inhibition”; in [5] (listed as c-terminal amide bound melittin), “only partial inhibition”. The “inhibition of ATPase, double mutants (in words)” value in experiment [8] is “very little or no inhibition”. Moreover, the “prevention of inhibition (residual activity)” value in experiment [15] amounted to 80%. In addition, the “growth of wild-type cells in presence of peptide (in words)” value in the experiment with wild type E. coli cells is given as “abrogated growth”.
